Measured values from ChEMBL document CHEMBL1629649, “Multiple regulatory pathways associated with high-level ciprofloxacin and multidrug resistance in Salmonella enterica serovar enteritidis: involvement of RamA and other global regulators” (2009).
≈ marks a conversion by molar mass, not a printed value.

What was measured:
Assay type in all cases: functional, Salmonella enterica subsp. enterica serovar Enteritidis
Salmonella enteritidis [1] = test: Antimicrobial activity against Salmonella enterica serovar enteritidis isolate NCTC 13349 by Etest
Salmonella enteritidis [2] = test: Antimicrobial activity against ramA::aph-deficient ciprofloxacin-resistant Salmonella enterica serovar enteritidis isolate 5408-cip harboring gyrA D87Y, gyrB E466D, parE V461G mutant gene by Etest
In short: (§1)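 Deletions (acrB, marA, soxS or ramA) were moved from SL1344 mutants into the isolates by P22 phage transduction. Transductants were selected on LB agar with 50 µg/ml kanamycin, and insertion of the kanamycin resistance gene was confirmed by PCR. MICs were then determined by Etest.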

Salmonella enteritidis [3] = test: Antimicrobial activity against ciprofloxacin-resistant Salmonella enterica serovar enteritidis isolate 104-cip harboring gyrA gene by Etest
In short: (§2)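 Wild-type alleles of the target genes were carried on plasmids and introduced into the ciprofloxacin-selected mutants by electrotransformation. Transformants were selected on LB agar with 50 µg/ml kanamycin at 37°C overnight. Quinolone MICs of the transformants were read by Etest strips alongside those of the parent and mutant strains.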

Salmonella enteritidis [4] = test: Antimicrobial activity against Salmonella enterica serovar enteritidis isolate 104-cip harboring gyrA D87Y,S83F mutant gene by Etest
Salmonella enteritidis [5] = test: Antimicrobial activity against Salmonella enterica serovar enteritidis isolate 5408 harboring gyrA gene by Etest
Salmonella enteritidis [6] = test: Antimicrobial activity against Salmonella enterica serovar enteritidis isolate 54 harboring gyrA D87Y mutant gene by Etest
Salmonella enteritidis [7] = test: Antimicrobial activity against marA::aph-deficient ciprofloxacin-resistant Salmonella enterica serovar enteritidis isolate 104-cip harboring gyrA D87Y,S83F mutant gene by Etest; in short: as §1
Salmonella enteritidis [8] = test: Antimicrobial activity against Salmonella enterica serovar enteritidis isolate 104 harboring gyrA D87Y mutant gene by Etest
Salmonella enteritidis [9] = test: Antimicrobial activity against Salmonella enterica serovar enteritidis isolate 58 harboring gyrA D87Y mutant gene by Etest
Salmonella enteritidis [10] = test: Antimicrobial activity against Salmonella enterica serovar enteritidis isolate 5408 harboring gyrA D87Y mutant gene by Etest
Salmonella enteritidis [11] = test: Antimicrobial activity against ciprofloxacin-resistant Salmonella enterica serovar enteritidis isolate 5408-cip harboring gyrA gene, gyrB E466D, parE V461G mutant gene by Etest; in short: as §2
Salmonella enteritidis [12] = test: Antimicrobial activity against acrB::aph-deficient Salmonella enterica serovar enteritidis isolate CUH60 harboring gyrA D87Y mutant gene by Etest; in short: as §1
Salmonella enteritidis [13] = test: Antimicrobial activity against acrB::aph-deficient Salmonella enterica serovar enteritidis isolate 51 harboring gyrA D87Y mutant gene by Etest; in short: as §1
Salmonella enteritidis [14] = test: Antimicrobial activity against acrB::aph-deficient Salmonella enterica serovar enteritidis isolate 104 harboring gyrA D87Y mutant gene by Etest; in short: as §1
Salmonella enteritidis [15] = test: Antimicrobial activity against acrB::aph-deficient ciprofloxacin-resistant Salmonella enterica serovar enteritidis isolate 5408-cip harboring gyrA D87Y, gyrB E466D, parE V461G mutant gene by Etest; in short: as §1
Salmonella enteritidis [16] = test: Antimicrobial activity against ciprofloxacin-resistant Salmonella enterica serovar enteritidis isolate 5408-cip harboring parE gene gyrA D87Y, gyrB E466D mutant gene by Etest; in short: as §2
Salmonella enteritidis [17] = test: Antimicrobial activity against Salmonella enterica serovar enteritidis isolate CUH48 by Etest
Salmonella enteritidis [18] = test: Antimicrobial activity against acrB::aph-deficient Salmonella enterica serovar enteritidis isolate 4931 harboring gyrA D87Y mutant gene by Etest; in short: as §1
Salmonella enteritidis [19] = test: Antimicrobial activity against acrB::aph-deficient Salmonella enterica serovar enteritidis isolate 5408 harboring gyrA D87Y mutant gene by Etest; in short: as §1
Salmonella enteritidis [20] = test: Antimicrobial activity against Salmonella enterica serovar enteritidis isolate CUH60 harboring gyrA D87Y mutant gene by Etest
Salmonella enteritidis [21] = test: Antimicrobial activity against Salmonella enterica serovar enteritidis isolate CUH52 by Etest
Salmonella enteritidis [22] = test: Antimicrobial activity against ciprofloxacin-resistant Salmonella enterica serovar enteritidis isolate 5408-cip harboring gyrA D87Y, gyrB E466D, parE V461G mutant gene by Etest
Salmonella enteritidis [23] = test: Antimicrobial activity against Salmonella enterica serovar enteritidis isolate 104 harboring gyrA gene by Etest
Salmonella enteritidis [24] = test: Antimicrobial activity against Salmonella enterica serovar enteritidis isolate 4931 harboring gyrA D87Y mutant gene by Etest
Salmonella enteritidis [25] = test: Antimicrobial activity against soxS::aph-deficient ciprofloxacin-resistant Salmonella enterica serovar enteritidis isolate 104-cip harboring gyrA D87Y,S83F mutant gene by Etest; in short: as §1
Salmonella enteritidis [26] = test: Antimicrobial activity against Salmonella enterica serovar enteritidis isolate 51 harboring gyrA D87Y mutant gene by Etest
Salmonella enteritidis [27] = test: Antimicrobial activity against ciprofloxacin-resistant Salmonella enterica serovar enteritidis isolate 5408-cip harboring gyrB gene gyrA D87Y, parE V461G mutant gene by Etest; in short: as §2
Salmonella enteritidis [28] = test: Antimicrobial activity against acrB::aph-deficient ciprofloxacin-resistant Salmonella enterica serovar enteritidis isolate 104-cip harboring gyrA D87Y,S83F mutant gene by Etest; in short: as §1

CCn1cc(C(=O)O)c(=O)c2ccc(C)nc21 [NALIDIXIC ACID] showed an MIC (Salmonella enteritidis [1]) of 8 µg/mL (≈ 34.4 µM), an MIC (Salmonella enteritidis [2]) of over 256 µg/mL and an MIC (Salmonella enteritidis [3]) of 8 µg/mL (≈ 34.4 µM). The MIC (Salmonella enteritidis [4]) was over 256 µg/mL, the MIC (Salmonella enteritidis [5]) was 4 µg/mL (≈ 17.2 µM) and the MIC (Salmonella enteritidis [6]) was over 256 µg/mL. The MIC (Salmonella enteritidis [7]) was over 256 µg/mL, the MIC (Salmonella enteritidis [8]) was over 256 µg/mL and the MIC (Salmonella enteritidis [9]) was over 256 µg/mL. The MIC (Salmonella enteritidis [10]) was over 256 µg/mL, the MIC (Salmonella enteritidis [11]) was over 256 µg/mL and the MIC (Salmonella enteritidis [12]) was 24 µg/mL (≈ 103 µM). For the same compound, the MIC (Salmonella enteritidis [13]) was 32 µg/mL (≈ 138 µM), the MIC (Salmonella enteritidis [14]) was 32 µg/mL (≈ 138 µM) and the MIC (Salmonella enteritidis [15]) was over 256 µg/mL. For the same compound, the MIC (Salmonella enteritidis [16]) was over 256 µg/mL, the MIC (Salmonella enteritidis [17]) was 6 µg/mL (≈ 25.8 µM) and the MIC (Salmonella enteritidis [18]) was 32 µg/mL (≈ 138 µM). It also gave an MIC (Salmonella enteritidis [19]) of 32 µg/mL (≈ 138 µM), an MIC (Salmonella enteritidis [20]) of over 256 µg/mL and an MIC (Salmonella enteritidis [21]) of 3 µg/mL (≈ 12.9 µM). For the same compound, the MIC (Salmonella enteritidis [22]) was over 256 µg/mL, the MIC (Salmonella enteritidis [23]) was 4 µg/mL (≈ 17.2 µM) and the MIC (Salmonella enteritidis [24]) was over 256 µg/mL. It also gave an MIC (Salmonella enteritidis [25]) of over 256 µg/mL, an MIC (Salmonella enteritidis [26]) of over 256 µg/mL and an MIC (Salmonella enteritidis [27]) of over 256 µg/mL. The MIC (Salmonella enteritidis [28]) was over 256 µg/mL.
